≈ marks a conversion by molar mass, not a printed value. Calls of active or inactive are those of the source. The rule behind the calls is not given here.
Key:
[1] = molecular target: Vascular endothelial growth factor receptor 2 (Homo sapiens, UniProt P35968); assay: Inhibition of VEGFR2 (unknown origin)
Staphylococcus aureus [2] = assay: Antimicrobial activity against Staphylococcus aureus; assay type: functional
Escherichia coli = assay: Antimicrobial activity against Escherichia coli ATCC 25922 by broth microdilution method
Candida albicans = assay: Antimicrobial activity against Candida albicans ATCC 10231 by broth microdilution method
Staphylococcus aureus [3] = assay: Antimicrobial activity against Staphylococcus aureus ATCC 29213 by broth microdilution method
A549 = assay: Downregulation of Bcl-2 gene expression in human A549 cells by qRT-PCR analysis; assay type: functional, cell-based
How it was run: (§1)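 A549/ATCC cells treated, total RNA DNase-treated and checked by 260/280 ratio (1.8–2.1). Reverse transcription with oligo-dT and MuLV RT: 25 °C 10 min, 42 °C 1 h, 99 °C 5 min. qPCR of 40 cycles (95 °C 15 s, 55 °C 30 s, 72 °C 30 s) followed by melt curve. Relative expression by the 2−ΔΔCT method, mean ± SEM.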

[4] = Upregulation of p53 gene expression in human A549 cells assessed as fold increase by qRT-PCR analysis; assay type: functional; how it was run: as §1
[5] = Upregulation of Bax gene expression in human A549 cells assessed as fold increase by qRT-PCR analysis; assay type: functional; how it was run: as §1

Chain of Vascular endothelial growth factor receptor 2 (P35968 whole entry): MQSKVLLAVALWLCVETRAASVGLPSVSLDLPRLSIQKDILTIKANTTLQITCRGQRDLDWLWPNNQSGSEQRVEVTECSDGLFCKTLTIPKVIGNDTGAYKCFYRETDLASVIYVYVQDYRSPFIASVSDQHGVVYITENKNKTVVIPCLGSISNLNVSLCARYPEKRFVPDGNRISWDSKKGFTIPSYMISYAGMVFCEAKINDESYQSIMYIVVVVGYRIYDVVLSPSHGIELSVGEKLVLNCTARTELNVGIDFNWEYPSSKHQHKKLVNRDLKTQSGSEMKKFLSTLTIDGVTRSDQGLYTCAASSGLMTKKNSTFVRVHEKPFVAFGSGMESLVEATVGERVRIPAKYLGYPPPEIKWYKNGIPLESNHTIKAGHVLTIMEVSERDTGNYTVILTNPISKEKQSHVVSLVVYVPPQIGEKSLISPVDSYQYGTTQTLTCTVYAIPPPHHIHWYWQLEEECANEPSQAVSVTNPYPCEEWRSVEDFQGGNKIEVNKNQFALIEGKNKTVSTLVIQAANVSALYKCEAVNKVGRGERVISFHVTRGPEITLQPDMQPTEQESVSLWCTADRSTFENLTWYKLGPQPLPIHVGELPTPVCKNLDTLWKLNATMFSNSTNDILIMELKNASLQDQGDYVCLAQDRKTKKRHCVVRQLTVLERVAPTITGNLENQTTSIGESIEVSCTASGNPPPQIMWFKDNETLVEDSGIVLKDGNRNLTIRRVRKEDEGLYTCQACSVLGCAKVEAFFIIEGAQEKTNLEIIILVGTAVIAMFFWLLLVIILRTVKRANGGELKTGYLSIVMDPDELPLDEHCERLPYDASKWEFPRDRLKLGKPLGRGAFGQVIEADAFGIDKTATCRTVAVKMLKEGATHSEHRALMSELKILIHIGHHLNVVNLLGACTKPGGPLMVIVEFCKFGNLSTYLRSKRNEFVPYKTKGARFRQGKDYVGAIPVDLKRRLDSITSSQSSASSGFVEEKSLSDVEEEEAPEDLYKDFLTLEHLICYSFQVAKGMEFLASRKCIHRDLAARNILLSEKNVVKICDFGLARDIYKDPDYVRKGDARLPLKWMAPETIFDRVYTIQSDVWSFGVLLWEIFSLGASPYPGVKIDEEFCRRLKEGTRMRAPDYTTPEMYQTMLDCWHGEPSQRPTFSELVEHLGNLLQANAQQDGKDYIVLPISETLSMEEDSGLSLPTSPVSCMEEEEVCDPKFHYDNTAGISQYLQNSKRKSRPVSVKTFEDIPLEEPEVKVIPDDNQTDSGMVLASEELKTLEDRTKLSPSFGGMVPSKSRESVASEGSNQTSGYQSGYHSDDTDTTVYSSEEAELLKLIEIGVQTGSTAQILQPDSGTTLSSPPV

Compound	MIC (Escherichia coli)	MIC (Candida albicans)	MIC (Staphylococcus aureus [3])	also measured
O=C(Nc1ccc(Cl)c(C(F)(F)F)c1)Nc1ccc(Cl)c(C(F)(F)F)c1				IC50 [1]: 0.00113 µM; MIC (Staphylococcus aureus [2]): 0.25 µg/mL (≈ 0.599 µM)
O=C(Nc1ccc(-c2ccc(=O)[nH]n2)cc1)Nc1cccc(Br)c1	512 µg/mL (≈ 1330 µM)	> 1020 µg/mL	128 µg/mL (≈ 332 µM)	
O=C(NC(=S)Nc1ccc(-c2ccc(=O)[nH]n2)cc1)c1ccc(F)c(Cl)c1	256 µg/mL (≈ 635 µM)	512 µg/mL (≈ 1270 µM)	512 µg/mL (≈ 1270 µM)	
O=C(NC(=S)Nc1ccc(-c2ccc(=O)[nH]n2)cc1)c1ccc(F)cc1	256 µg/mL (≈ 695 µM)	512 µg/mL (≈ 1390 µM)	256 µg/mL (≈ 695 µM)	
O=c1ccc(-c2ccc(NC(=S)Nc3ccc(Cl)c(Cl)c3)cc2)n[nH]1	512 µg/mL (≈ 1310 µM)	32 µg/mL (≈ 81.8 µM)	128 µg/mL (≈ 327 µM)	
O=C1CCC(c2ccc(NC(=S)NC(=O)c3ccc([N+](=O)[O-])cc3)cc2)=NN1	256 µg/mL (≈ 644 µM)	512 µg/mL (≈ 1290 µM)	512 µg/mL (≈ 1290 µM)	
O=C(NC(=S)Nc1ccc(-c2ccc(=O)[nH]n2)cc1)c1cccc(F)c1	256 µg/mL (≈ 695 µM)	512 µg/mL (≈ 1390 µM)	128 µg/mL (≈ 347 µM)	
O=C(NC(=S)Nc1ccc(Cl)cn1)c1ccc(N2CCCCC2)c([N+](=O)[O-])c1				MIC (Staphylococcus aureus [2]): 0.06 µg/mL (≈ 0.143 µM)
O=c1ccc(/C=C/c2ccc(NS(=O)(=O)c3ccc(Cl)c(Cl)c3)cc2)n[nH]1	512 µg/mL (≈ 1210 µM)	512 µg/mL (≈ 1210 µM)	512 µg/mL (≈ 1210 µM)	
O=c1ccc(-c2ccc(NC(=S)Nc3cccc(F)c3)cc2)n[nH]1	> 1020 µg/mL	64 µg/mL (≈ 188 µM)	512 µg/mL (≈ 1500 µM)	
COc1cccc2c1C(=O)c1c(O)c3c(c(O)c1C2=O)C[C@@](O)(C(=O)CO)C[C@@H]3O[C@H]1C[C@H](N)[C@H](O)[C@H](C)O1 [DOXORUBICIN]				Activity (A549): Active; fold change (FC) [4]: 3; fold change (FC) [5]: 3
O=C(Nc1ccc(-c2ccc(=O)[nH]n2)cc1)Nc1ccc(Cl)c(C(F)(F)F)c1				IC50 [1]: 1.8 µM; MIC (Staphylococcus aureus [2]): > 128 µg/mL
O=C(Nc1ccc(F)cc1)Nc1ccc(-c2ccc(=O)[nH]n2)cc1	256 µg/mL (≈ 789 µM)	> 1020 µg/mL	256 µg/mL (≈ 789 µM)	
CC(=O)N1CCN(c2ccc(OCC3COC(Cn4ccnc4)(c4ccc(Cl)cc4Cl)O3)cc2)CC1 (configuration not stated) [KETOCONAZOLE]		2 µg/mL (≈ 3.76 µM)		
O=c1ccc(-c2ccc(NS(=O)(=O)c3cccc(F)c3)cc2)n[nH]1	1020 µg/mL (≈ 2970 µM)	256 µg/mL (≈ 741 µM)	512 µg/mL (≈ 1480 µM)	
O=C(NC(=S)Nc1ccc(/C=C/c2ccc(=O)[nH]n2)cc1)c1cccc(Br)c1	256 µg/mL (≈ 562 µM)	512 µg/mL (≈ 1120 µM)	1020 µg/mL (≈ 2250 µM)	
O=c1ccc(-c2ccc(NS(=O)(=O)c3cccc(Cl)c3)cc2)n[nH]1	1020 µg/mL (≈ 2830 µM)	256 µg/mL (≈ 708 µM)	256 µg/mL (≈ 708 µM)	
O=C(NC(=S)Nc1ccc(-c2ccc(=O)[nH]n2)cc1)c1ccc(Br)cc1	128 µg/mL (≈ 298 µM)	512 µg/mL (≈ 1190 µM)	128 µg/mL (≈ 298 µM)	
N#Cc1ccc(Oc2ccc3cccc(NC(=O)Nc4ccc(Cl)c(C(F)(F)F)c4)c3c2)cc1				MIC (Staphylococcus aureus [2]): 1 µg/mL (≈ 2.08 µM)
O=c1ccc(/C=C/c2ccc(NS(=O)(=O)c3cccc(Br)c3)cc2)n[nH]1	512 µg/mL (≈ 1180 µM)	512 µg/mL (≈ 1180 µM)	1020 µg/mL (≈ 2370 µM)	
N#Cc1ccc(Oc2cccc(NC(=O)Nc3ccc(Cl)c(C(F)(F)F)c3)c2)cc1Cl				MIC (Staphylococcus aureus [2]): 0.5 µg/mL (≈ 1.07 µM)
O=c1ccc(-c2ccc(NS(=O)(=O)c3cccc(Br)c3)cc2)n[nH]1	256 µg/mL (≈ 630 µM)	64 µg/mL (≈ 158 µM)	512 µg/mL (≈ 1260 µM)	
O=C(NC(=S)Nc1ccc(-c2ccc(=O)[nH]n2)cc1)c1ccc(Cl)c(Cl)c1	> 1020 µg/mL	512 µg/mL (≈ 1220 µM)	> 1020 µg/mL	
O=C(Nc1ccc(Cl)c(C(F)(F)F)c1)C(CCl)C(=O)Nc1ccc(Cl)c(C(F)(F)F)c1				MIC (Staphylococcus aureus [2]): 0.5 µg/mL (≈ 0.985 µM)

Compound	MIC (Escherichia coli)	MIC (Candida albicans)	MIC (Staphylococcus aureus [3])	also measured
O=C(NC(=S)Nc1ccc(-c2ccc(=O)[nH]n2)cc1)c1ccc([N+](=O)[O-])cc1	> 1020 µg/mL	512 µg/mL (≈ 1290 µM)	> 1020 µg/mL	
O=C(Nc1ccc2c(c1)OC(F)(F)O2)Nc1ccc(Cl)c(C(F)(F)F)c1				MIC (Staphylococcus aureus [2]): 0.3 µg/mL (≈ 0.76 µM)
O=c1ccc(-c2ccc(NS(=O)(=O)c3ccc(F)c(Cl)c3)cc2)n[nH]1	256 µg/mL (≈ 674 µM)	256 µg/mL (≈ 674 µM)	128 µg/mL (≈ 337 µM)	
O=C(Nc1ccc(Br)cc1)Nc1ccc(-c2ccc(=O)[nH]n2)cc1	> 1020 µg/mL	512 µg/mL (≈ 1330 µM)	> 1020 µg/mL	
O=c1ccc(-c2ccc(NC(=S)Nc3c(Cl)cc(Cl)cc3Cl)cc2)n[nH]1	256 µg/mL (≈ 601 µM)	64 µg/mL (≈ 150 µM)	128 µg/mL (≈ 301 µM)	
O=C(NC(=S)Nc1ccc(-c2ccc(=O)[nH]n2)cc1)c1ccc(Cl)cc1	512 µg/mL (≈ 1330 µM)	512 µg/mL (≈ 1330 µM)	256 µg/mL (≈ 665 µM)	
O=c1ccc(-c2ccc(NS(=O)(=O)c3ccc(Cl)c(Cl)c3)cc2)n[nH]1	1020 µg/mL (≈ 2580 µM)	256 µg/mL (≈ 646 µM)	512 µg/mL (≈ 1290 µM)	
O=c1ccc(-c2ccc(NS(=O)(=O)c3ccc(Cl)cc3)cc2)n[nH]1	256 µg/mL (≈ 708 µM)	256 µg/mL (≈ 708 µM)	128 µg/mL (≈ 354 µM)	
O=C(NC(=S)Nc1ccc(/C=C/c2ccc(=O)[nH]n2)cc1)c1ccc(Cl)c(Cl)c1	1020 µg/mL (≈ 2300 µM)	512 µg/mL (≈ 1150 µM)	256 µg/mL (≈ 575 µM)	
O=C1CCC(c2ccc(NC(=S)NC(=O)c3ccccc3)cc2)=NN1	256 µg/mL (≈ 726 µM)	512 µg/mL (≈ 1450 µM)	512 µg/mL (≈ 1450 µM)	
O=C(Nc1ccc(Oc2ccc(=O)[nH]n2)cc1)Nc1ccc(Cl)c(Cl)c1				MIC (Staphylococcus aureus [2]): 0.5 µg/mL (≈ 1.28 µM)
O=C(NC(=S)Nc1ccc(-c2ccc(=O)[nH]n2)cc1)c1cccc(Br)c1	256 µg/mL (≈ 596 µM)	512 µg/mL (≈ 1190 µM)	16 µg/mL (≈ 37.3 µM)	
CNC(C)[C@@H]1CC[C@@H](N)[C@@H](O[C@H]2[C@H](O)[C@@H](O[C@H]3OC[C@](C)(O)[C@H](NC)[C@H]3O)[C@H](N)C[C@@H]2N)O1.CN[C@@H]1[C@@H](O)[C@@H](O[C@@H]2[C@@H](O)[C@H](O[C@H]3O[C@H](C(C)N)CC[C@H]3N)[C@@H](N)C[C@H]2N)OC[C@]1(C)O.CN[C@@H]1[C@@H](O)[C@@H](O[C@@H]2[C@@H](O)[C@H](O[C@H]3O[C@H](CN)CC[C@H]3N)[C@@H](N)C[C@H]2N)OC[C@]1(C)O (some centres not stated)			0.5 µg/mL	
O=c1ccc(-c2ccc(NC(=S)Nc3cccc(Br)c3)cc2)n[nH]1	1020 µg/mL (≈ 2550 µM)	32 µg/mL (≈ 79.7 µM)	128 µg/mL (≈ 319 µM)	
O=C1CCC(c2ccc(NC(=S)NC(=O)c3ccc(Br)cc3)cc2)=NN1	256 µg/mL (≈ 594 µM)	512 µg/mL (≈ 1190 µM)	512 µg/mL (≈ 1190 µM)	
O=C1CCC(c2ccc(NC(=S)NC(=O)c3ccc(Cl)cc3)cc2)=NN1	256 µg/mL (≈ 662 µM)	512 µg/mL (≈ 1320 µM)	512 µg/mL (≈ 1320 µM)	
N#Cc1ccc(Oc2cccc(NC(=O)Nc3ccc(Cl)c(C(F)(F)F)c3)c2)c(F)c1				MIC (Staphylococcus aureus [2]): 0.5 µg/mL (≈ 1.11 µM)
O=c1ccc(-c2ccc(NC(=S)Nc3ccc(Br)cc3)cc2)n[nH]1	512 µg/mL (≈ 1280 µM)	256 µg/mL (≈ 638 µM)	128 µg/mL (≈ 319 µM)	
O=C(NC(=S)Nc1ccc(-c2ccc(=O)[nH]n2)cc1)c1c(Cl)cc(Cl)cc1Cl	256 µg/mL (≈ 564 µM)	512 µg/mL (≈ 1130 µM)	128 µg/mL (≈ 282 µM)	
O=C(Nc1ccc(Oc2ccc(=O)[nH]n2)cc1)Nc1ccc(Cl)c(C(F)(F)F)c1				MIC (Staphylococcus aureus [2]): > 128 µg/mL
O=c1ccc(/C=C/c2ccc(NC(=S)Nc3ccc(Cl)c(Cl)c3)cc2)n[nH]1	512 µg/mL (≈ 1230 µM)	512 µg/mL (≈ 1230 µM)	128 µg/mL (≈ 307 µM)	
O=C(NC(=S)Nc1ccc(-c2ccc(=O)[nH]n2)cc1)c1ccc(Cl)c(F)c1	> 1020 µg/mL	512 µg/mL (≈ 1270 µM)	> 1020 µg/mL	
O=C(NC(=S)Nc1ccc(-c2ccc(=O)[nH]n2)cc1)c1ccccc1	256 µg/mL (≈ 731 µM)	512 µg/mL (≈ 1460 µM)	256 µg/mL (≈ 731 µM)	
O=c1ccc(-c2ccc(NC(=S)Nc3cccc(Cl)c3)cc2)n[nH]1	256 µg/mL (≈ 717 µM)	16 µg/mL (≈ 44.8 µM)	128 µg/mL (≈ 359 µM)	

— ChEMBL document CHEMBL6083209, “Pyridazinone-based derivatives as anticancer agents endowed with anti-microbial activity: molecular design, synthesis, and biological investigation” (RSC Med Chem, 2024)
